These results are taken from ChEMBL document CHEMBL3232808, “Synthesis, biological evaluation, and structure-activity relationships of potent noncovalent and nonpeptidic cruzain inhibitors as anti-Trypanosoma cruzi agents” (J Med Chem, 2014).

Broadly, the inhibition is the percentage by which the read-out fell short of the control. As usually defined, the IC50 is the concentration at which inhibition is half-maximal. A high value points to lower potency. Broadly, the Ki is the equilibrium dissociation constant of an inhibitor or competing ligand from its target. High values mean a looser hold on the target, low ones a stronger hold on the target.

Structures are written as SMILES.

In data set [1] the target is Cruzipain (Trypanosoma cruzi) (UniProt P25779). Nature of the data set: Inhibition of Trypanosoma cruzi cruzaine expressed in Escherichia coli SG13009 using Z-FR-AMC as substrate at 100 uM after 5 mins.
Cruzipain (Trypanosoma cruzi), sequence (P25779 123-467 limits assumed): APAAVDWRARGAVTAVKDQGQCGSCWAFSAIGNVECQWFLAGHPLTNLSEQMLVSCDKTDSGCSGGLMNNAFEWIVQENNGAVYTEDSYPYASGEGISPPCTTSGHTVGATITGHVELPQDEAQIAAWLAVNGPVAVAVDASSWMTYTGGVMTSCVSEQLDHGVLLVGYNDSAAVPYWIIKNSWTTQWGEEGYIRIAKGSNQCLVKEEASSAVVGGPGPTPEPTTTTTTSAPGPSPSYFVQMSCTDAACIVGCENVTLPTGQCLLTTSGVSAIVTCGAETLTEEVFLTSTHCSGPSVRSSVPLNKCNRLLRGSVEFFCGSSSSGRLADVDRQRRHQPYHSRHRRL
Data set [2] has as its target T1, Cruzipain (Trypanosoma cruzi, UniProt P25779). Kind of data set: Inhibition of Trypanosoma cruzi cruzaine expressed in Escherichia coli SG13009 using Z-FR-AMC as substrate after 5 mins.
The subject of data set [3] is Mus musculus. Kind of data set: Acute toxicity in BALB/c mouse at 20, 30, 50 and 50 mg/kg, ip administered at 0, 2, 4, 6 hrs respectively and measured after last dose. The following applies: in vivo. Details: dose 50 mg/kg, route intraperitoneal. Format: organism-based. In a few lines: (§1)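 One female BALB/c mouse (18–20 g) per compound. Stock diluted to 5 mg/mL in sterile distilled water, given ip as cumulative doses over 6 h (20, 30, 50, 50 mg/kg at 0, 2, 4, 6 h; total 150 mg/kg). Mice observed 48 h for acute toxicity signs (chill, thirst) or death, then euthanized.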

Data set [4] deals with Mus musculus. Kind of data set: Acute toxicity in BALB/c mouse at 20, 30, 50 and 50 mg/kg, ip administered at 0, 2, 4, 6 hrs respectively and measured after 24 hrs post last dose. It is filed as organism-based. Details: dose 50 mg/kg, route intraperitoneal. The settings on record: in vivo.
Data set [5] relates to Trypanosoma cruzi. Nature of the data set: Antitrypanosomal activity against amastigote stage of lacZ expressing Trypanosoma cruzi Tulahuen after 72 hrs. It is filed as functional, organism-based. In a few lines: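 Human fibroblasts seeded 2×10^3/well in RPMI 1640 without phenol red, overnight; β-galactosidase-expressing trypomastigotes added 1.0×10^4/well. After 24 h, compounds (DMSO stocks diluted in medium) added in serial dilutions 300 to 0.4 μM, triplicate; 72 h incubation. CPRG with Nonidet P-40 (0.1% final) added, absorbance 570 nm; IC50 from curve fitting; benznidazole positive, untreated negative controls; ≥3 experiments.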

In data set [6] the test system is Mus musculus. Nature of the data set: Acute toxicity in BALB/c mouse assessed as mortality incidence at 20, 30, 50 and 50 mg/kg, ip administered at 0, 2, 4, 6 hrs respectively and measured after 48 hrs post last dose. Format: organism-based. Details: dose 50 mg/kg, route intraperitoneal. The following applies: in vivo. The method in brief: as §1
The subject of data set [7] is Trypanosoma cruzi. Nature of the data set: Ratio of benznidazole IC50 to compound IC50 for amastigote stage of lacZ expressing Trypanosoma cruzi Tulahuen. It is filed as functional. The method in brief: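 Human fibroblasts (2×10^3/well) were seeded overnight in phenol-red-free RPMI 1640, then infected with β-galactosidase-expressing Tulahuen trypomastigotes (1.0×10^4/well). After 24 h, compounds (DMSO stocks) were added as serial dilutions from 300 to 0.4 μM, each in triplicate. After 72 h, CPRG with 0.1% Nonidet P-40 was added and A570 read. Benznidazole was run alongside as standard. IC50s are means of ≥3 experiments.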

For data set [8], the target named is T1, Cruzipain. Kind of data set: Competitive inhibition of Trypanosoma cruzi cruzaine expressed in Escherichia coli SG13009 using Z-FR-AMC as substrate by Lineweaver-Burk plot analysis. In a few lines: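 Mechanism study: eight Z-FR-AMC concentrations crossed with four inhibitor concentrations, each in triplicate, with 1.5 nM cruzain in 0.1 M sodium acetate pH 5.5, 5 mM DTT, 0.01% Triton X-100; 5 min initial rates; kinetic parameters obtained with an enzyme kinetics module.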

T1 sequence (P25779 whole entry): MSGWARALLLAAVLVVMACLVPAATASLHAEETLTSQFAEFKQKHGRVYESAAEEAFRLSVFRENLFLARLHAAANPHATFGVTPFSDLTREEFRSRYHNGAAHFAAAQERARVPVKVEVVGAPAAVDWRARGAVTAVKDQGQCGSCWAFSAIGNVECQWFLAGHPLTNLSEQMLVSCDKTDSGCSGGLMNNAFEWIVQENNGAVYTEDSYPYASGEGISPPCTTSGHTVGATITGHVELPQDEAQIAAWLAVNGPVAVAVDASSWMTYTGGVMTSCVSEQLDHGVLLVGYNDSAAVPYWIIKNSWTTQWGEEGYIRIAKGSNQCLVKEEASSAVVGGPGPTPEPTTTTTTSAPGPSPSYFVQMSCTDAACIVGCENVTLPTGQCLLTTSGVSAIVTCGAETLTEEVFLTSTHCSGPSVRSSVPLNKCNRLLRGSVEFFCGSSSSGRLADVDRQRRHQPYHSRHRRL

The molecule `Cc1ccccc1OCC(=O)NCCC(=O)O` showed an inhibition in data set [1] of 8%.

The molecule `Cc1ccccc1OCC(=O)NCCN1CCCCC1` gave an inhibition in data set [1] of 3%.

Regarding `Cc1cc(C)c(C#N)c(SCCNC(=O)COc2ccccc2C)n1`, the inhibition in data set [1] came to 13%.

Molecule `CC(=O)Nc1ccccc1OCC(=O)NCCc1nc2ccccc2[nH]1` gave an inhibition in data set [1] of 25%.

In turn, `O=C(COc1ccc2ccccc2c1CO)NCCc1nc2ccccc2[nH]1` yielded a concentration for half-maximal inhibition (IC50) against Cruzipain [2] of 12.7 µM. In addition, the inhibition in data set [1] is 80%.

For the molecule `O=C(COc1cccc(Br)c1)NCCc1nc2ccccc2[nH]1`, the values for the Activity entry in the data set on Mus musculus [3], in the data set on Mus musculus [4] and in the data set on Mus musculus [6] were “Toxic”, “Non-toxic” and “Non-toxic”, respectively. Besides, the values for the IC50 on Cruzipain [2] and in the data set with Trypanosoma cruzi [5] were 0.8 µM and > 100 µM, respectively. This molecule also came in with an inhibition in data set [1] of 96%.

In data set [1], `Cc1ccccc1OCC(=O)NCCc1nc2ccccc2o1` gave an inhibition of 33%. Further, 2.9 µM corresponded to half-maximal inhibition in the data set on Trypanosoma cruzi [5] (IC50).

`O=C(COc1ccccc1Br)NCCN1CCCCC1` returned an inhibition in data set [1] of 1%.

With `O=C(COc1ccc2ccccc2c1)NCCC(=O)Nc1ccccc1O`, the inhibition in data set [1] was determined as 14%.

Regarding `Cc1ccc2[nH]c(CCNC(=O)COc3ccc4ccccc4c3Br)nc2c1`, the IC50 against Cruzipain [2] came to 0.62 µM. In addition, the inhibition in data set [1] came out at 97%.

On to `O=C(COc1ccccc1)NCCc1nc2ccccc2[nH]1`, for which the inhibition in data set [1] came to 88%.

Consider `O=C(COc1ccccc1Cl)NCCc1cnc[nH]1`, for which the inhibition in data set [1] was determined as 14%.

`O=Cc1c(OCC(=O)NCCc2nc3ccccc3[nH]2)ccc2ccccc12` registered an IC50 against Cruzipain [2] of 13.5 µM. Besides, the inhibition in data set [1] was found to be 80%.

Take `O=C(COc1ccccc1[N+](=O)[O-])NCCc1nc2ccccc2[nH]1`: the IC50 was 13.2 µM on Cruzipain [2] and 7.9 µM in the data set with Trypanosoma cruzi [5]. Also, the inhibition in data set [1] is 93%.

For the molecule `Cc1ccccc1OCC(=O)NCCC(=O)Nc1ccccc1`, the inhibition in data set [1] was 4%.

The molecule `O=C(COc1ccc2ccccc2c1)NCCc1cnc[nH]1` showed an inhibition in data set [1] of 7%.

`Cc1ccccc1OCC(=O)NCCc1nc2ccccc2[nH]1`: the Activity entry is “Toxic” in the data set with Mus musculus [3], “Non-toxic” with Mus musculus [4] and “Non-toxic” with Mus musculus [6]. Also, the figures for the IC50 on Cruzipain [2] and with Trypanosoma cruzi [5] were 4.1 µM and 2.8 µM, respectively. Also, the inhibition in data set [1] turned out to be 88%.

Take `O=C(COc1ccccc1Br)NCCc1nc2ccccc2[nH]1`: the “Ratio IC50” value in the data set with Trypanosoma cruzi [7] was 3. Moreover, the IC50 against Cruzipain [2] worked out at 0.8 µM; in the data set on Trypanosoma cruzi [5], 1.6 µM. The molecule also gave an inhibition in data set [1] of 89%.

In data set [1], `O=C(CCOc1ccccc1)NCCc1nc2ccccc2[nH]1` had an inhibition of 25%.

At Cruzipain [2], `O=C(COc1ccc2ccccc2c1Br)NCCc1nc2cc(Cl)ccc2[nH]1` gave an IC50 of 0.6 µM. The molecule further displayed an inhibition in data set [1] of 90%.

`O=C(COc1ccc2ccccc2c1)NCCc1nc2ccccc2o1` yielded an inhibition in data set [1] of 22%.

On to `O=C(COc1ccc2ccccc2c1Br)NCCc1c[nH]c2ccccc12`, for which the inhibition in data set [1] worked out at 2%.

Take `C=CCCn1c(CCNC(=O)COc2ccccc2Cl)nc2ccccc21`: the 50% inhibitory concentration (IC50) at Cruzipain [2] turned out to be 23.9 µM; with Trypanosoma cruzi [5], 11.1 µM. Also, the inhibition in data set [1] is 89%.

Turning to `CC(=O)n1c(CCNC(=O)COc2ccc(Br)cc2)nc2ccccc21`, the IC50 was determined as 9.9 µM on Cruzipain [2] and 5.3 µM in the data set with Trypanosoma cruzi [5]. Moreover, the inhibition in data set [1] was 84%.

Consider `O=C(COc1ccccc1F)NCCc1nc2ccccc2[nH]1`, for which the Activity result with Mus musculus [3] was “Toxic”; in the data set with Mus musculus [4], “Non-toxic”; in the data set on Mus musculus [6] it was “Non-toxic”. For the same molecule, the figures for the 50% inhibitory concentration (IC50) at Cruzipain [2] and in the data set with Trypanosoma cruzi [5] were 5.3 µM and > 100 µM, respectively. In data set [1], the inhibition was found to be 92%.

Take `Cc1ccccc1OCC(=O)NCCC(=O)NCc1ccccc1`: the inhibition in data set [1] was 8%.

`Nc1ccccc1OCC(=O)NCCc1nc2ccccc2[nH]1` yielded an inhibition in data set [1] of 43%.

As for `O=C(CCc1ccccc1Br)NCCN1CCCCC1`, the inhibition in data set [1] amounted to 7%.

Turning to `O=C(COc1ccc2ccccc2c1)NCCc1nc2ccccc2[nH]1`, the IC50 on Cruzipain [2] was found to be 3 µM; with Trypanosoma cruzi [5] it was 46.1 µM. Further, the inhibition in data set [1] stood at 90%.

In the case of `O=C(CSc1ccccc1)NCCc1nc2ccccc2[nH]1`, the Activity entry with Mus musculus [3] was “Toxic”; in the data set on Mus musculus [4] it was “Non-toxic”; with Mus musculus [6] it was “Non-toxic”. The values for the IC50 on Cruzipain [2] and with Trypanosoma cruzi [5] were 38.4 µM and > 100 µM, respectively. For the same molecule, the inhibition in data set [1] is 66%.

With `O=C(COc1cccc2ccccc12)NCCc1nc2ccccc2[nH]1`, the half-maximal inhibitory concentration (IC50) is 5.2 µM against Cruzipain [2] and > 100 µM in the data set on Trypanosoma cruzi [5]. In addition, in data set [1], the inhibition came to 84%.

For the molecule `Cc1ccccc1OCC(=O)NCCc1c[nH]c2ccccc12`, the inhibition in data set [1] worked out at 5%.

Take `Nc1ccccc1NC(=O)CCNC(=O)COc1ccccc1[N+](=O)[O-]`: in data set [1], the inhibition was found to be 4%.

In the case of `O=C(COc1ccc(Br)cc1)NCCc1nc2ccccc2[nH]1`, the Activity result with Mus musculus [3] was “Toxic”; in the data set with Mus musculus [4], “Non-toxic”; in the data set on Mus musculus [6] it was “Non-toxic”. Besides, the half-maximal inhibitory concentration (IC50) against Cruzipain [2] was 2.7 µM; with Trypanosoma cruzi [5], 6.7 µM. The same molecule showed an inhibition in data set [1] of 96%.

The molecule `Cc1ccccc1OCCNCCc1nc2ccccc2[nH]1` had an inhibition in data set [1] of 8%.

Consider `O=C(COc1ccc2ccccc2c1Br)NCCc1nc2ccccc2[nH]1`, for which the IC50 on Cruzipain [2] is 0.21 µM; with Trypanosoma cruzi [5] it was 16.2 µM. For the same molecule, at Cruzipain [8], affinity was put at a Ki of 0.082 µM. This molecule also gave an inhibition in data set [1] of 92%.

Consider `O=C(COc1ccccc1I)NCCc1nc2ccccc2[nH]1`, for which the Activity result with Mus musculus [3] is reported as “Toxic”; with Mus musculus [4], “Non-toxic”; with Mus musculus [6] it was “Toxic”. Besides, the values for the IC50 against Cruzipain [2] and in the data set on Trypanosoma cruzi [5] were 1.6 µM and > 100 µM, respectively. In data set [1], the inhibition stood at 96%.

As for `O=C(COc1ccccc1Cl)NCCc1nc2ccccc2[nH]1`, the 50% inhibitory concentration (IC50) against Cruzipain [2] was 3 µM; in the data set with Trypanosoma cruzi [5], > 100 µM. For the same molecule, the inhibition in data set [1] is 92%.

Turning to `COc1ccc2[nH]c(CCNC(=O)COc3ccc4ccccc4c3Br)nc2c1`, the IC50 at Cruzipain [2] was found to be 0.54 µM. Also, the inhibition in data set [1] came to 93%.

In the case of `Cc1ccccc1OCC(=O)NCCC(=O)Nc1ccccc1O`, in data set [1], the inhibition was 2%.

On to `O=C(COc1ccc2ccccc2c1O)NCCc1nc2ccccc2[nH]1`, for which, on Cruzipain [2], the midpoint of inhibition, the IC50, lay at 8.2 µM. In addition, in data set [1], the inhibition worked out at 51%.

For the molecule `O=C(Cn1ccnc1[N+](=O)[O-])NCc1ccccc1` [BENZNIDAZOLE], the IC50 with Trypanosoma cruzi [5] is 4.8 µM.

`O=C(CCc1ccccc1Br)NCCc1nc2ccccc2[nH]1`: the IC50 turned out to be 77.5 µM against Cruzipain [2] and 34.6 µM with Trypanosoma cruzi [5]. Also, in data set [1], the inhibition worked out at 51%.

With `CC(=O)n1c(CCNC(=O)COc2ccccc2[N+](=O)[O-])nc2ccccc21`, the inhibition in data set [1] was 47%.

Take `N#Cc1ccccc1OCC(=O)NCCc1nc2ccccc2[nH]1`: the Activity entry in the data set with Mus musculus [3] is “Toxic”; in the data set on Mus musculus [4], “Non-toxic”; with Mus musculus [6], “Non-toxic”. In addition, the IC50 stood at 65.1 µM against Cruzipain [2] and 6.5 µM in the data set with Trypanosoma cruzi [5]. Moreover, the inhibition in data set [1] worked out at 81%.
